Test results: ChEMBL document CHEMBL1155262, “A new class of anticonvulsants possessing 6 Hz activity: 3,4-dialkyloxy thiophene bishydrazones” (Eur J Med Chem, 2009)
Active and inactive are the calls of the source. The calls are words filed in the database; no cut-off is given here.

Key:
[1] = system: Mus musculus; assay: Anticonvulsant activity in mouse CF1 albino assessed as inhibition of subcutaneous metrazole-induced seizure at 300 mg/kg, ip after 0.5 hrs; assay type: functional, organism-based; design: dose 300 mg/kg
[2] = system: Mus musculus; assay: Anticonvulsant activity in mouse CF1 albino assessed as inhibition of maximal electric shock-induced seizure at 300 mg/kg, ip after 0.5 hrs; assay type: functional, organism-based; design: dose 300 mg/kg
Outline: (§1)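 Male CF-1 albino mice (18–25 g); compound suspended in 0.5% methyl cellulose/water or PEG 200, given i.p. at 30, 100 and 300 mg/kg (0.01 mL/g). Tested 0.5 or 4 h after dosing. Protection = abolition of hind limb tonic extensor component of MES seizure.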

[3] = system: Mus musculus; assay: Anticonvulsant activity in ip dosed mouse CF1 albino assessed as inhibition of maximal electric shock-induced seizure after 4 hrs; assay type: functional; outline: as §1
[4] = system: Mus musculus; assay: Anticonvulsant activity in mouse CF1 albino assessed as inhibition of subcutaneous metrazole-induced seizure at 300 mg/kg, ip after 4 hrs; assay type: functional, organism-based; design: dose 300 mg/kg
[5] = system: Mus musculus; assay: Neurotoxicity against mouse CF1 albino assessed as minimal motor impairment at 300 mg/kg, ip after 0.5 hrs by rotord test; assay type: toxicity, organism-based; design: dose 300 mg/kg, route intraperitoneal; conditions: in vivo
Outline: (§2)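 Rotorod minimal motor impairment in male CF-1 albino mice (18–25 g) after i.p. dosing at 30, 100 or 300 mg/kg in 0.5% methyl cellulose/water or PEG 200. Mice placed on a rod rotating at 6 rpm at 0.5 or 4 h. Value is minimum dose causing impairment in at least one mouse.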

[6] = system: Mus musculus; assay: Neurotoxicity against mouse CF1 albino assessed as minimal motor impairment at 300 mg/kg, ip after 4 hrs by rotord test; assay type: toxicity, organism-based; design: dose 300 mg/kg, route intraperitoneal; conditions: in vivo; outline: as §2
[7] = system: Mus musculus; assay: Anticonvulsant activity in mouse CF1 albino assessed as inhibition of minimal electric shock-induced seizure at 100 mg/kg, ip after 0.25 hrs; assay type: functional, organism-based; design: dose 100 mg/kg
Outline: (§3)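 6 Hz psychomotor seizure model in male CF-1 albino mice dosed i.p. Four mice per time point (0.25, 0.5, 1, 2, 4 h) received corneal-electrode current of 32 mA for 3 s. Untreated mice show a minimal clonic phase followed by stereotyped automatistic behaviour. Results given as number protected out of 4.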

[8] = system: Mus musculus; assay: Anticonvulsant activity in mouse CF1 albino assessed as inhibition of minimal electric shock-induced seizure at 100 mg/kg, ip after 4 hrs; assay type: functional, organism-based; design: dose 100 mg/kg; outline: as §3
[9] = system: Mus musculus; assay: Anticonvulsant activity in mouse CF1 albino assessed as inhibition of minimal electric shock-induced seizure at 50 mg/kg, ip after 0.5 hrs; assay type: functional, organism-based; design: dose 50 mg/kg; outline: as §3
[10] = system: Mus musculus; assay: Anticonvulsant activity in mouse CF1 albino assessed as inhibition of minimal electric shock-induced seizure at 50 mg/kg, ip after 1 hr; assay type: functional, organism-based; design: dose 50 mg/kg; outline: as §3
[11] = system: Mus musculus; assay: Anticonvulsant activity in mouse CF1 albino assessed as inhibition of minimal electric shock-induced seizure at 50 mg/kg, ip after 2 hrs; assay type: functional, organism-based; design: dose 50 mg/kg; outline: as §3
[12] = system: Mus musculus; assay: Anticonvulsant activity in mouse CF1 albino assessed as inhibition of minimal electric shock-induced seizure at 50 mg/kg, ip after 4 hrs; assay type: functional, organism-based; design: dose 50 mg/kg; outline: as §3
[13] = system: Mus musculus; assay: Anticonvulsant activity in mouse CF1 albino assessed as inhibition of minimal electric shock-induced seizure at 50 mg/kg, ip after 0.25 hrs; assay type: functional, organism-based; design: dose 50 mg/kg; outline: as §3
[14] = system: Mus musculus; assay: Anticonvulsant activity in mouse CF1 albino assessed as inhibition of maximal electric shock-induced seizure at 300 mg/kg, ip after 4 hrs; assay type: functional, organism-based; design: dose 300 mg/kg; outline: as §1
[15] = system: Mus musculus; assay: Neurotoxicity against ip dosed mouse CF1 albino assessed as minimal motor impairment after 0.5 hrs by rotord test; assay type: toxicity, organism-based; conditions: in vivo; outline: as §2
[16] = system: Mus musculus; assay: Neurotoxicity against ip dosed mouse CF1 albino assessed as minimal motor impairment after 4 hrs by rotord test; assay type: toxicity, organism-based; conditions: in vivo; outline: as §2
[17] = system: Mus musculus; assay: Anticonvulsant activity in mouse CF1 albino assessed as inhibition of minimal electric shock-induced seizure at 100 mg/kg, ip after 1 hr; assay type: functional, organism-based; design: dose 100 mg/kg; outline: as §3
[18] = system: Mus musculus; assay: Anticonvulsant activity in mouse CF1 albino assessed as inhibition of minimal electric shock-induced seizure at 100 mg/kg, ip after 2 hrs; assay type: functional, organism-based; design: dose 100 mg/kg; outline: as §3
[19] = system: Mus musculus; assay: Anticonvulsant activity in mouse CF1 albino assessed as inhibition of minimal electric shock-induced seizure at 100 mg/kg, ip after 0.5 hrs; assay type: functional, organism-based; design: dose 100 mg/kg; outline: as §3
[20] = system: Mus musculus; assay: Anticonvulsant activity in ip dosed mouse CF1 albino assessed as inhibition of subcutaneous metrazole-induced seizure after 4 hrs; assay type: functional
[21] = system: Mus musculus; assay: Anticonvulsant activity in mouse CF1 albino assessed as inhibition of minimal electric shock-induced seizure at 30 mg/kg, ip after 0.25 hrs; assay type: functional, organism-based; design: dose 30 mg/kg; outline: as §3
[22] = system: Mus musculus; assay: Anticonvulsant activity in mouse CF1 albino assessed as inhibition of minimal electric shock-induced seizure at 30 mg/kg, ip after 0.5 hrs; assay type: functional, organism-based; design: dose 30 mg/kg; outline: as §3
[23] = system: Mus musculus; assay: Anticonvulsant activity in mouse CF1 albino assessed as inhibition of minimal electric shock-induced seizure at 30 mg/kg, ip after 1 hr; assay type: functional, organism-based; design: dose 30 mg/kg; outline: as §3
[24] = system: Mus musculus; assay: Anticonvulsant activity in mouse CF1 albino assessed as inhibition of minimal electric shock-induced seizure at 30 mg/kg, ip after 2 hrs; assay type: functional, organism-based; design: dose 30 mg/kg; outline: as §3
[25] = system: Mus musculus; assay: Anticonvulsant activity in mouse CF1 albino assessed as inhibition of minimal electric shock-induced seizure at 30 mg/kg, ip after 4 hrs; assay type: functional, organism-based; design: dose 30 mg/kg; outline: as §3

SMILES	Activity [1]	Activity [2]	Activity [4]	Activity [6]	Activity [14]	Activity [15] [mg/kg]	other results
C/C(=N\NC(=O)c1sc(C(=O)N/N=C(\C)c2cccs2)c(OCc2ccccc2)c1OCc1ccccc1)c1cccs1	inactive	inactive	inactive	Not Active			Activity [3]: 300 mg/kg; Activity [5]: Not Active
CCCOc1c(C(=O)N/N=C(/C)c2ccsc2)sc(C(=O)N/N=C(/C)c2ccsc2)c1OCCC							Activity [7]: inactive; Activity [8]: inactive
CCCCCCCOc1c(C(=O)NN)sc(C(=O)NN)c1OCCCCCCC	inactive	inactive	inactive	Not Active			Activity [3]: 100 mg/kg; Activity [5]: Not Active
CCCCCCCOc1c(C(=O)N/N=C/c2ccc3c(c2)c2ccccc2n3CC)sc(C(=O)N/N=C/c2ccc3c(c2)c2ccccc2n3CC)c1OCCCCCCC							Activity [9]: inactive; Activity [10]: inactive; Activity [11]: inactive; Activity [12]: inactive; Activity [13]: inactive
CCCOc1c(C(=O)NN)sc(C(=O)NN)c1OCCC	inactive	inactive	inactive	Not Active	inactive	100	
CCCOc1c(C(=O)N/N=C2/C(=O)Nc3ccccc32)sc(C(=O)N/N=C2/C(=O)Nc3ccccc32)c1OCCC	inactive	inactive	inactive			100	Activity [3]: 300 mg/kg; Activity [16]: 300 mg/kg; Activity [17]: inactive; Activity [18]: inactive; Activity [8]: inactive
CCCCCCCOc1c(C(=O)N/N=C2/C(=O)Nc3ccccc32)sc(C(=O)N/N=C2/C(=O)Nc3ccccc32)c1OCCCCCCC							Activity [7]: inactive; Activity [17]: inactive
O=C(N/N=C/c1ccc([N+](=O)[O-])cc1)c1sc(C(=O)N/N=C/c2ccc([N+](=O)[O-])cc2)c(OCc2ccccc2)c1OCc1ccccc1	inactive	inactive	inactive	Not Active	inactive	100	
CCCOc1c(C(=O)N/N=C/c2ccc(N(C)C)cc2)sc(C(=O)N/N=C/c2ccc(N(C)C)cc2)c1OCCC	inactive	inactive	inactive		inactive	100	Activity [16]: 300 mg/kg
CCCOc1c(C(=O)N/N=C/c2cccnc2N)sc(C(=O)N/N=C/c2cccnc2N)c1OCCC							Activity [19]: inactive; Activity [17]: inactive; Activity [18]: inactive; Activity [8]: inactive
CCCOc1c(C(=O)N/N=C/c2ccc(C(=O)O)cc2)sc(C(=O)N/N=C/c2ccc(C(=O)O)cc2)c1OCCC	inactive	inactive	inactive	Not Active	inactive	100	
CCCOc1c(C(=O)N/N=C(/C)c2ccc(Br)s2)sc(C(=O)N/N=C(/C)c2ccc(Br)s2)c1OCCC							Activity [19]: inactive
CCCOc1c(C(=O)N/N=C(/C)c2ccsc2Br)sc(C(=O)N/N=C(/C)c2ccsc2Br)c1OCCC							Activity [7]: inactive; Activity [18]: inactive; Activity [8]: inactive
CCCOc1c(C(=O)N/N=C/c2cc([N+](=O)[O-])ccc2Br)sc(C(=O)N/N=C/c2cc([N+](=O)[O-])ccc2Br)c1OCCC	inactive	inactive	inactive	Not Active	inactive	300	
CCCOc1c(C(=O)N/N=C/c2ccccc2O)sc(C(=O)N/N=C/c2ccccc2O)c1OCCC	inactive	inactive		Not Active	inactive		Activity [20]: 300 mg/kg; Activity [5]: Not Active; Activity [7]: inactive; Activity [18]: inactive; Activity [8]: inactive
COc1cc(/C=N/NC(=O)c2sc(C(=O)N/N=C/c3cc(OC)c(OC)c(OC)c3)c3c2OCCO3)cc(OC)c1OC	inactive	inactive	inactive	Not Active	inactive	300	
CCCOc1c(C(=O)N/N=C(/C)c2cc(Cl)sc2Cl)sc(C(=O)N/N=C(/C)c2cc(Cl)sc2Cl)c1OCCC	inactive	inactive		Not Active	inactive	300	Activity [20]: 300 mg/kg
CCCCCCCOc1c(C(=O)N/N=C/c2cc(OC)c(OC)c(OC)c2)sc(C(=O)N/N=C/c2cc(OC)c(OC)c(OC)c2)c1OCCCCCCC							Activity [7]: inactive
CCCOc1c(C(=O)N/N=C/c2ccccc2OC)sc(C(=O)N/N=C/c2ccccc2OC)c1OCCC	inactive	inactive	inactive	Not Active	inactive	100	
CCCOc1c(C(=O)N/N=C/c2ccc([N+](=O)[O-])cc2)sc(C(=O)N/N=C/c2ccc([N+](=O)[O-])cc2)c1OCCC	inactive	inactive	inactive	Not Active	inactive	100	
CCCCCCCOc1c(C(=O)N/N=C(\C)c2cccs2)sc(C(=O)N/N=C(\C)c2cccs2)c1OCCCCCCC							Activity [21]: inactive; Activity [22]: inactive; Activity [23]: inactive; Activity [24]: inactive; Activity [25]: inactive; Activity [17]: inactive
